Reference: ChEMBL document CHEMBL3351428, “Uralsaponins M-Y, antiviral triterpenoid saponins from the roots of Glycyrrhiza uralensis” (J Nat Prod, 2014)

Legend:
[1] = Antiviral activity against Influenza A virus A/WSN/33 (H1N1) infected in MDCK cells assessed as inhibition of virus-induced cell death at 100 uM after 36 hrs by CellTiter-Glo luminescent cell viability assay; format: functional, Influenza A virus (A/WSN/1933(H1N1))
How it was run: (§1)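 MDCK cells in DMEM/10% FBS with penicillin-streptomycin, seeded 1 × 10^5/well 24 h before infection (37 °C, 5% CO2). Virus was grown in MDCK with 2 μg/mL TPCK-trypsin. Compound premixed with virus 15 min at room temperature, then added after medium removal. Read at 36 h postinfection by microscopy, confirmed by CellTiter-Glo. Inhibition % computed from luminescence relative to DMSO with/without virus. IC50 measured for significant inhibitors.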

[2] = Antiviral activity against Influenza A virus A/WSN/33 (H1N1) infected in MDCK cells assessed as inhibition of virus-induced cell death after 36 hrs by CellTiter-Glo luminescent cell viability assay; format: functional, cell-based, Influenza A virus (A/WSN/1933(H1N1)); how it was run: as §1
[3] = test system: MDCK; experiment: Cytotoxicity against MDCK cells assessed as reduction in cell viability at 100 uM after 36 hrs by CellTiter-Glo luminescent assay; format: cell-based, Canis lupus familiaris; details: dog
How it was run: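 Uninfected MDCK cells, grown in DMEM with 10% FBS, 100 U/mL penicillin and 100 μg/mL streptomycin, were incubated with compound for 36 h. Cytopathic effect was scored by microscopy and confirmed by CellTiter-Glo luminescent viability read-out.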

[4] = test system: Human immunodeficiency virus 1; experiment: Antiviral activity against VSV-G protein pseudotyped HIV1 infected in 293T cells assessed as inhibition of viral replication after 48 hrs by luciferase reporter assay; format: functional, organism-based; details: Human immunodeficiency virus 1, HEK-293T
How it was run: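 Pseudovirus was made by cotransfecting 293T cells with pNL-Luc-E and pHIT/G and harvesting filtered supernatant after 48 h. Capsid level was quantified by p24 ELISA. SupT1 cells were infected at MOI 1 with or without compound (efavirenz as positive control) at […] for 48 h. Luciferase read-out gave inhibition rate. Compounds above 50% at 100 μM were taken to IC50.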

[5] = test system: Human immunodeficiency virus 1; experiment: Antiviral activity against VSV-G protein pseudotyped HIV1 infected in 293T cells assessed as inhibition of viral replication at 100 uM after 48 hrs by luciferase reporter assay; format: functional; details: Human immunodeficiency virus 1, HEK-293T

| Structure (SMILES) | inhibition at 100 µM [1] [%] | IC50 [2] [µM] | Activity [3] | IC50 [4] [µM] | inhibition at 100 µM [5] [%] |
| --- | --- | --- | --- | --- | --- |
| C[C@@H]1O[C@@H](O[C@H]2[C@H](O[C@H]3[C@H](O[C@H]4CC[C@]5(C)[C@H]6C(=O)C=C7[C@@H]8C[C@@](C)(C(=O)O)[C@H](O)C[C@]8(C)CC[C@@]7(C)[C@]6(C)CC[C@H]5C4(C)C)O[C@H](C(=O)O)[C@@H](O)[C@@H]3O)O[C@H](CO)[C@@H](O)[C@@H]2O)[C@H](O)[C@H](O)[C@H]1O | 47.5 | 42.7 | Non-toxic | – | – |
| C[C@@H]1O[C@@H](O[C@@H]2CC(C)(C)C[C@H]3C4=CC(=O)[C@@H]5[C@@]6(C)CC[C@H](O[C@@H]7O[C@H](C(=O)O)[C@@H](O)[C@H](O)[C@H]7O[C@@H]7O[C@H](C(=O)O)[C@@H](O)[C@H](O)[C@H]7O)C(C)(C)[C@@H]6CC[C@@]5(C)[C@]4(C)CC[C@@]23C)[C@H](O)[C@H](O)[C@H]1O | 47.5 | 39.6 | Non-toxic | – | – |
| CC(=O)O[C@@H]1C[C@](C)(C(=O)O)C[C@H]2C3=CC(=O)[C@@H]4[C@@]5(C)CC[C@H](O[C@H]6O[C@H](C(=O)O)[C@@H](O)[C@H](O)[C@H]6O[C@@H]6O[C@H](C(=O)O)[C@@H](O)[C@H](O)[C@H]6O)C(C)(C)[C@@H]5CC[C@@]4(C)[C@]3(C)CC[C@@]12C | 47.5 | 49.1 | Non-toxic | 29.5 | – |
| CC1(C)[C@@H](O[C@@H]2O[C@H](C(=O)O)[C@@H](O)[C@H](O)[C@H]2O[C@@H]2O[C@H](C(=O)O)[C@@H](O)[C@H](O)[C@H]2O)CC[C@]2(C)[C@H]3C(=O)C=C4[C@@H]5C[C@]6(C)C[C@@H](OC6=O)[C@]5(C)CC[C@@]4(C)[C@]3(C)CC[C@@H]12 | – | – | – | 87.1 | > 50 |
| CC1(C)[C@@H](O[C@@H]2O[C@H](C(=O)O)[C@@H](O)[C@H](O)[C@H]2O[C@@H]2O[C@H](C(=O)O)[C@@H](O)[C@H](O)[C@H]2O)CC[C@]2(C)[C@H]3CC=C4[C@@H]5C[C@@](C)(C(=O)O)CC[C@]5(C)CC[C@@]4(C)[C@]3(C)CC[C@@H]12 | – | – | – | 83.2 | > 50 |
| CC1(C)[C@@H](O[C@H]2O[C@H](C(=O)O)[C@@H](O)[C@H](O)[C@H]2O[C@@H]2OC[C@H](O)[C@H](O)[C@H]2O)CC[C@]2(C)[C@H]3C(=O)C=C4[C@@H]5C[C@@](C)(C(=O)O)CC[C@]5(C)CC[C@@]4(C)[C@]3(C)CC[C@@H]12 | – | – | – | 85.1 | > 50 |
| CC(=O)O[C@@H]1C[C@](C)(C=O)C[C@H]2C3=CC(=O)[C@@H]4[C@@]5(C)CC[C@H](O)C(C)(C)[C@@H]5CC[C@@]4(C)[C@]3(C)CC[C@@]12C | – | – | – | 69.2 | > 50 |
| CC1(C)[C@@H](O[C@@H]2O[C@H](CO)[C@@H](O)[C@H](O)[C@H]2O)CC[C@]2(C)[C@H]3C(=O)C=C4[C@@H]5C[C@@](C)(C(=O)O)CC[C@]5(C)CC[C@@]4(C)[C@]3(C)CC[C@@H]12 | – | – | – | 41.7 | > 50 |
| CC1(C)[C@@H](O)CC[C@]2(C)[C@H]3C(=O)C=C4[C@@H]5C[C@@](C)(C(=O)O)CC[C@]5(C)CC[C@@]4(C)[C@]3(C)CC[C@@H]12 [ENOXOLONE] | – | – | – | 28.8 | – |
| CCOC(=O)C1=C[C@@H](OC(CC)CC)[C@H](NC(C)=O)[C@@H](N)C1 [OSELTAMIVIR PHOSPHATE] | 78 | 45.6 | – | – | – |
